In brackets after ≈: the same amount, converted by molar mass.
What was measured:
Staphylococcus aureus = test: Antimicrobial activity against methicillin-resistant Staphylococcus aureus ATCC 33591 after 18 hrs; type: functional; conditions: ATCC 33591, 18 h
In short: (§1)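 Broth microdilution. A colony was grown overnight in trypticase soy broth at 37 °C with shaking, then regrown to mid-log phase. 10^6 CFU/mL inoculum was mixed 1:1 with peptide dilutions (100 to 0.5 μg/mL) and incubated 18 h at 37°C. Read at OD600; MIC is the lowest concentration inhibiting growth. Three experiments, each in duplicate.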

Escherichia coli [1] = test: Antimicrobial activity against Escherichia coli JM109 after 18 hrs; type: functional; conditions: JM109, 18 h
In short: (§2)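 Broth microdilution. Bacteria grown overnight in trypticase soy broth at 37 °C with shaking, then regrown to mid-log phase. 10^6 CFU/mL mixed 1:1 with peptide (100 to 0.5 μg/mL) and incubated 18 h at 37 °C. MIC taken as the lowest concentration inhibiting growth by OD600. Untreated bacteria served as control. Three experiments, each in duplicate.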

[2] = system: Staphylococcus epidermidis; test: Antimicrobial activity against methicillin-resistant Staphylococcus epidermidis RP62A after 18 hrs; type: functional; in short: as §1
Klebsiella pneumoniae = test: Antimicrobial activity against Klebsiella pneumoniae ATCC 13383 after 18 hrs; type: functional; conditions: ATCC 13383, 18 h; in short: as §2
Enterococcus faecalis = test: Antimicrobial activity against vancomycin-resistant Enterococcus faecalis ATCC 700802 after 18 hrs; type: functional; conditions: ATCC 700802, 18 h; in short: as §1
[3] = Hemolytic activity in human RBC after 1 hr; type: ADME, cell-based, Erythrocyte; conditions: red blood cells (erythrocytes)
In short: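 Fresh human erythrocytes, PBS-washed (1000g, 10 min), as a 5% v/v suspension mixed 1:1 with two-fold compound dilutions. Incubated 1 h at 37 °C, then centrifuged. Supernatant hemoglobin read at 540 nm. PBS served as 0% lysis and 0.1% Triton X-100 as 100% lysis; % hemolysis computed relative to these.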

[4] = Selectivity ratio of HC50 for hemolytic activity in human RBC to MIC for methicillin-resistant Staphylococcus aureus ATCC 33591; type: toxicity; conditions: red blood cells (erythrocytes)
Escherichia coli [5] = test: Bactericidal activity against Escherichia coli assessed as time required for bacterial kill at 25 to 50 ug/ml by time kill assay; type: functional
Escherichia coli [6] = test: Bactericidal activity against Escherichia coli assessed as time required for bacterial kill at 12.5 ug/ml by time kill assay; type: functional

Row | SMILES | MIC (Staphylococcus aureus) [µg/mL] | MIC (Escherichia coli [1]) [µg/mL] | MIC [2] [µg/mL] | MIC (Klebsiella pneumoniae) [µg/mL] | MIC (Enterococcus faecalis) [µg/mL] | HC50 at 1 h [3] [µg/mL] | selectivity ratio [4] | Time (Escherichia coli [5]) [min] | Time (Escherichia coli [6]) [min]
1 | CCCCCCCCCCCCCCCC(=O)N[C@@H](CCCCN)C(=O)NCCN(C(=O)CCc1ccccc1)[C@@H](CCCCN)C(=O)NCCN(C(=O)CCc1ccccc1)[C@@H](CCCCN)C(N)=O | < 3 | 1.5 to 3 (≈ 1.51 to 3.03 µM) | > 25 | > 25 | > 25 | 31.2 | 10.4 | – | –
2 | CCCCCCCCCCCCCC(=O)N[C@@H](CCCCN)C(=O)NCCN(C(=O)CCc1ccccc1)[C@@H](CCCCN)C(N)=O | 12 to 25 (≈ 18.2 to 37.9 µM) | 6 to 12 (≈ 9.11 to 18.2 µM) | > 25 | > 25 | > 25 | – | – | – | –
3 | CCCCCCCC(=O)N[C@@H](CCCCN)C(=O)NCCN(C(=O)CCc1ccccc1)[C@@H](CCCCN)C(N)=O | > 25 | > 25 | > 25 | > 25 | > 25 | – | – | – | –
4 | CCCCCCCCCCCCCCCC(=O)N[C@@H](CCCCN)C(=O)NCCN(C(=O)CCc1ccccc1)[C@@H](CCCCN)C(N)=O | 1.5 to 3 (≈ 2.18 to 4.37 µM) | 1.5 to 3 (≈ 2.18 to 4.37 µM) | 3 to 6 (≈ 4.37 to 8.73 µM) | 6 to 12 (≈ 8.73 to 17.5 µM) | 6 to 12 (≈ 8.73 to 17.5 µM) | 31.2 | 10.4 | – | –
5 | CCCCCCCCCCCC(=O)N[C@@H](CCCCN)C(=O)NCCN(C(=O)CCc1ccccc1)[C@@H](CCCCN)C(N)=O | > 25 | > 25 | > 25 | > 25 | > 25 | – | – | – | –
6 | CCCCCCCCCC(=O)N[C@@H](CCCCN)C(=O)NCCN(C(=O)CCc1ccccc1)[C@@H](CCCCN)C(N)=O | > 25 | > 25 | > 25 | > 25 | > 25 | – | – | – | –
7 | CCCCCCCCCCCCCCCC(=O)NCCN(C(=O)CCc1ccccc1)[C@@H](CCCCN)C(N)=O | 25 (≈ 44.7 µM) | > 25 | > 25 | > 25 | > 25 | – | – | – | –
8 | CCCCCCCCCCCCCCCC(=O)N[C@@H](CCCCN)C(=O)NCCN(C(=O)CCc1ccccc1)[C@@H](CCCCN)C(=O)NCCN(C(=O)CCc1ccccc1)[C@@H](CCCCN)C(=O)NCCN(C(=O)CCc1ccccc1)[C@@H](CCCCN)C(N)=O | 1.5 to 3 (≈ 1.16 to 2.32 µM) | 1.5 to 3 (≈ 1.16 to 2.32 µM) | 3 to 6 (≈ 2.32 to 4.64 µM) | > 25 | 6 to 12 (≈ 4.64 to 9.27 µM) | 250 | 83 | – | –
9 | CCCCCCCCCCCCCCCC(=O)N[C@@H](CCCCN)C(=O)NCCN(C(=O)CCCN)[C@@H](Cc1ccccc1)C(N)=O | – | 3 (≈ 4.55 µM) | – | 3 (≈ 4.55 µM) | – | 125 | – | 60 | 120
10 | CCCCCC(=O)N[C@@H](CCCCN)C(=O)NCCN(C(=O)CCc1ccccc1)[C@@H](CCCCN)C(N)=O | > 25 | > 25 | > 25 | > 25 | > 25 | – | – | – | –

— ChEMBL document CHEMBL4270533, “Lipidated α/α-AA heterogeneous peptides as antimicrobial agents” (Eur J Med Chem, 2018)
